Reference: ChEMBL document CHEMBL4020838, “The Discovery of ( S)-1-(6-(3-((4-(1-(Cyclopropanecarbonyl)piperidin-4-yl)-2-methylphenyl)amino)-2,3-dihydro-1 H-inden-4-yl)pyridin-2-yl)-5-methyl-1 H-pyrazole-4-carboxylic Acid, a Soluble Guanylate Cyclase Activator Specifically Designed for Topical Ocular Delivery as a Therapy for Glaucoma” (J Med Chem, 2018)
Each block holds one molecule with its values, some of them ahead of it. The source made the active and inactive calls. The rule behind the calls is not given here.

Experiments:
Homo sapiens [1] = species on record: Homo sapiens; experiment: Activation of HUVEC-derived soluble guanylate cyclase expressed in CHOK1 cells assessed as increase in cGMP production after 1 hr by HTRF assay relative to 1-{6-[5-chloro-2-({4-[trans-4-(trifluoromethyl)cyclohexyl]-benzyl}oxy)phenyl)pyridin-2-yl)-5-(trifluoromethyl)-1H-pyrazole-4-carboxylic acid; type: cell-based
Procedure, shortened: (§1)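 High-throughput assay in Chinese hamster ovary cells expressing sGC. cGMP was measured across a dose range. EC50 and Emax (maximal cGMP produced) were taken from the dose-response curve.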

Homo sapiens [2] = species on record: Homo sapiens; experiment: Activation of soluble guanylate cyclase in human GTM3 cells assessed as increase in cGMP production after 30 mins by fluorescence assay relative to 1-{6-[5-chloro-2-({4-[trans-4-(trifluoromethyl)cyclohexyl]-benzyl}oxy)phenyl)pyridin-2-yl)-5-(trifluoromethyl)-1H-pyrazole-4-carboxylic acid; type: cell-based
Procedure, shortened: (§2)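 Immortalized glaucomatous trabecular meshwork (GTM-3) cells expressing endogenous levels of sGC were used. cGMP was read across a dose range. EC50 and Emax were derived from the dose-response curve.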

Cynomolgus monkey [3] = experiment: Reduction of intraocular pressure in laser-induced ocular hypertensive cynomolgus monkey at 300 ug administered as single topical dose; type: functional; conditions: Macaca fascicularis
Procedure, shortened: (§3)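 Cynomolgus monkeys with laser-induced elevated IOP received a single topical ocular dose of 300 μg in a 30 μL drop. IOP and ocular signs were observed after dosing.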

[4] = Activation of HUVEC-derived soluble guanylate cyclase expressed in CHOK1 cells assessed as increase in cGMP production after 1 hr by HTRF assay; type: cell-based; procedure, shortened: as §1
[5] = Activation of soluble guanylate cyclase in human GTM3 cells assessed as increase in cGMP production after 30 mins by fluorescence assay; type: cell-based; procedure, shortened: as §2
Cynomolgus monkey [6] = experiment: Toxicity in laser-induced ocular hypertensive cynomolgus monkey assessed as ocular irritation at 300 ug administered as single topical dose; parameters: species or system Macaca fascicularis; conditions: in vivo, topical_or_ocular; procedure, shortened: as §3
Oryctolagus cuniculus [7] = experiment: Toxicity in New Zealand albino rabbit eye up to 300 ug administered as single topical dose measured up to 24 hrs post dose; conditions: in vivo, topical_or_ocular
Cynomolgus monkey [8] = experiment: Reduction of intraocular pressure in laser-induced ocular hypertensive cynomolgus monkey at 100 ug administered as single topical dose measured at 6 hr post dose relative to control; type: functional, Macaca fascicularis; parameters: scale not given: the % may be the effect or the level left
Procedure, shortened: (§4)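 Cynomolgus monkeys with laser-induced elevated IOP received one 30 μL topical ocular drop containing 100 μg of compound, formulated as a suspension. Percent IOP reduction was recorded at 6 h and at 24 h after dosing.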

Cynomolgus monkey [9] = experiment: Toxicity in laser-induced ocular hypertensive cynomolgus monkey assessed as ocular discharge at 300 ug administered as single topical dose; parameters: species or system Macaca fascicularis; conditions: in vivo, topical_or_ocular; procedure, shortened: as §3
Cynomolgus monkey [10] = experiment: Toxicity in laser-induced ocular hypertensive cynomolgus monkey assessed as conjunctival hyperemia at 300 ug administered as single topical dose; parameters: species or system Macaca fascicularis; conditions: in vivo, topical_or_ocular; procedure, shortened: as §3
Cynomolgus monkey [11] = experiment: Reduction of intraocular pressure in laser-induced ocular hypertensive cynomolgus monkey at 100 ug administered as single topical dose measured at 24 hrs post dose relative to control; type: functional, Macaca fascicularis; parameters: scale not given: the % may be the effect or the level left; procedure, shortened: as §4
Oryctolagus cuniculus [12] = experiment: Toxicity in New Zealand albino rabbit assessed as ocular discharge at 300 ug administered as single topical dose measured up to 24 hrs post dose; conditions: in vivo, topical_or_ocular
Oryctolagus cuniculus [13] = experiment: Toxicity in New Zealand albino rabbit assessed as conjunctival hyperemia at 300 ug administered as single topical dose measured up to 24 hrs post dose; conditions: in vivo, topical_or_ocular
Oryctolagus cuniculus [14] = experiment: Toxicity in New Zealand albino rabbit assessed as conjunctival hyperemia at 30 ug administered as single topical dose measured up to 24 hrs post dose; conditions: in vivo, topical_or_ocular
Oryctolagus cuniculus [15] = experiment: Toxicity in New Zealand albino rabbit assessed as excessive blinking at 30 ug administered as single topical dose measured up to 24 hrs post dose; conditions: in vivo, topical_or_ocular
Cynomolgus monkey [16] = experiment: Toxicity in laser-induced ocular hypertensive cynomolgus monkey eye at 30 ug administered as single topical dose; parameters: species or system Macaca fascicularis; conditions: in vivo, topical_or_ocular
[17] = Dissociation constant, pKa of the compound; type: physicochemical

SMILES: CCc1cc(OCC2=C(c3cccc(-n4ncc(C(=O)O)c4C(F)(F)F)n3)CCCC2C)ccc1C1CCN(C(=O)C2CC2)CC1 (single isomer, unassigned; (+))
- Activity (Oryctolagus cuniculus [14]): Toxic
- Activity (Oryctolagus cuniculus [15]): Toxic
- EC50 [4]: 1 nM
- EC50 [5]: 6 nM

SMILES: CCc1cc(OCC2=C(c3cccc(-n4ncc(C(=O)O)c4C)n3)CCCC2C)ccc1C1CCN(C(=O)C2CC2)CC1 (single isomer, unassigned; (+))
- EC50 [4]: < 0.5 nM
- EC50 ([5]; Homo sapiens, GTM3, 0.5 h): 9 nM
- Activity (Cynomolgus monkey [16]): Non-Toxic
- Activity (Oryctolagus cuniculus [7]): Non-Toxic

SMILES: Cc1cc(C2CCN(C(=O)C3CC3)CC2)ccc1NC1CCc2cccc(-c3cccc(-n4ncc(C(=O)O)c4C(F)(F)F)n3)c21 (single isomer, unassigned; (+))
- Activity (Oryctolagus cuniculus [14]): Toxic
- Activity (Oryctolagus cuniculus [15]): Toxic
- EC50 [4]: < 0.5 nM
- EC50 [5]: 3 nM

SMILES: Cc1cc(C2CCN(C(=O)C3CC3)CC2)ccc1NC1CCc2cccc(-c3cccc(-n4ncc(C(=O)O)c4C)n3)c21 (stereo in doubt; (+)-23)
- pKa [17]: 4.3
- EC50 [4]: < 0.5 nM
- EC50 [5]: 5 nM
- Activity (Cynomolgus monkey [16]): Non-Toxic
- Activity (Oryctolagus cuniculus [7]): Non-Toxic

More lines, main results first:

- EC50 ([4]; CHO-K1, 1 h): 1 nM
- EC50 ([5]; Homo sapiens, GTM3, 0.5 h): 12 nM
SMILES: CCc1c(C)sc(-c2cccc(-n3ncc(C(=O)O)c3C(F)(F)F)n2)c1COc1ccc(C2CCN(C(=O)C3CC3)CC2)cc1C
- Emax (Homo sapiens [1]): 101%
- Emax (Homo sapiens [2]): 93%
- Activity (Cynomolgus monkey [3]): Active
- Activity (Cynomolgus monkey [6]): Toxic
- Activity (Oryctolagus cuniculus [7]): Non-Toxic

- EC50 ([4]; CHO-K1, 1 h): 5.5 nM
- EC50 ([5]; Homo sapiens, GTM3, 0.5 h): 370 nM
SMILES: CCC(=O)N1CCC(c2ccc(OCc3ccsc3-c3cccc(-n4ncc(C(=O)O)c4C(F)(F)F)n3)c(C)c2)CC1
- Emax (Homo sapiens [1]): 100%
- Emax (Homo sapiens [2]): 97%
- Activity (Cynomolgus monkey [8]): 17%
- Activity (Cynomolgus monkey [9]): Toxic
- Activity (Cynomolgus monkey [10]): Toxic
- Activity (Cynomolgus monkey [11]): 10%
- Activity (Oryctolagus cuniculus [12]): Toxic
- Activity (Oryctolagus cuniculus [13]): Toxic

- pKa [17]: 3.1
- EC50 [4]: 1 nM
- EC50 ([5]; Homo sapiens, GTM3, 0.5 h): 55 nM
SMILES: Cc1cc2c(c(-c3cccc(-n4ncc(C(=O)O)c4C(F)(F)F)n3)c1)C(Nc1ccc(C3CCN(C(=O)C4CC4)CC3)cc1C)CC2 (single isomer, unassigned; (+))
